Source: ChEMBL document CHEMBL3576864, “Striatoids A-F, Cyathane Diterpenoids with Neurotrophic Activity from Cultures of the Fungus Cyathus striatus” (J Nat Prod, 2015)
Activity calls are given as the source filed them. The calls are words filed in the database; no cut-off is given here.

Tests used:
PC-12 [1] = test: Effect on neurite outgrowth in rat PC12 cells at 10 to 40 uM after 48 hrs by inverted microscopic analysis; type: functional, cell-based
How it was run: (§1)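 PC-12 cells grown in F-12 (Ham) with 10% heat-inactivated HS, 5% FBS, penicillin/streptomycin, 37 °C, 5% CO2. Seeded on poly-L-lysine wells (2 × 10^4 cells/mL), 24 h. Switched to low serum (1% HS, 0.5% FBS), then dosed 10–40 μM with NGF 20 ng/mL (vehicle 0.1% DMSO), triplicate wells, 48 h. Phase-contrast scoring: ≥100 cells in each of five random fields; neurite ≥ one cell body = positive, as % of cells.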

PC-12 [2] = test: Neurotrophic activity in rat PC12 cells assessed as enhancement of NGF-induced neurite outgrowth after 48 hrs by inverted microscopic analysis; type: functional, cell-based; how it was run: as §1

SMILES | Activity (PC-12 [1]) | Activity (PC-12 [2])
CC(=O)O[C@@H]1[C@H]2CC[C@@H]3C4=C(C(C)C)C[C@H](O)[C@]4(C)CC[C@@]3(C)[C@H]3O[C@@H]4OC[C@@]1(O)[C@H](O)[C@]4(O)[C@H]23 | inactive | Dose-dependent effect
CC(C)C1=C2[C@H]3CC=C4[C@H]5O[C@H]6CO[C@H]7O[C@@H]([C@@H]4[C@@]7(O)[C@@]6(O)O5)[C@]3(C)CC[C@@]2(C)[C@@H](O)C1 | inactive | Dose-dependent effect
CO[C@H]1O[C@@]2(O)[C@H](O)CO[C@H]3O[C@H]4[C@@H]([C@@H]1CC[C@@H]1C5=C(C(C)C)C[C@H](O)[C@]5(C)CC[C@]14C)[C@]32O | inactive | Dose-dependent effect
CC(=O)O[C@@H]1C2=CC[C@@H]3C4=C(C(C)C)C[C@H](O)[C@]4(C)CC[C@@]3(C)[C@H]3O[C@@H]4OC[C@@]1(O)[C@H](O)[C@]4(O)[C@H]23 | inactive | Dose-dependent effect
CC(C)C1=C2[C@H]3CC=C4[C@@H](O)[C@@]5(O)CO[C@H]6O[C@@H]([C@@H]4[C@@]6(O)[C@H]5O)[C@]3(C)CC[C@@]2(C)[C@@H](O)C1 | inactive | Dose-dependent effect
CC(C)C1=C2[C@H]3CC=C4[C@@H]5O[C@]6(O)[C@@]7(O)[C@@H](OC[C@]6(O)O5)O[C@@H]([C@@H]47)[C@]3(C)CC[C@@]2(C)[C@@H](O)C1 | inactive | Dose-dependent effect
